# Screening data: PubChem BioAssay, The Scripps Research Institute Molecular Screening Center
# M5 PAM: potentiates acetylcholine response at human M5 receptor | P08912 | CHO-K1 hM5, Fluo-8 calcium, ACh EC20 PAM; 0% = ACh EC20, 100% = ACh EC100 | activation, % at 3 µM | 360,000 compounds, 0.3% hits | AID 624038;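 active = activation above the run cutoff, the mean activation of all test compounds plus 3 SD, cut at about 18% in these data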
# Target sequence (P08912 whole entry, looked up): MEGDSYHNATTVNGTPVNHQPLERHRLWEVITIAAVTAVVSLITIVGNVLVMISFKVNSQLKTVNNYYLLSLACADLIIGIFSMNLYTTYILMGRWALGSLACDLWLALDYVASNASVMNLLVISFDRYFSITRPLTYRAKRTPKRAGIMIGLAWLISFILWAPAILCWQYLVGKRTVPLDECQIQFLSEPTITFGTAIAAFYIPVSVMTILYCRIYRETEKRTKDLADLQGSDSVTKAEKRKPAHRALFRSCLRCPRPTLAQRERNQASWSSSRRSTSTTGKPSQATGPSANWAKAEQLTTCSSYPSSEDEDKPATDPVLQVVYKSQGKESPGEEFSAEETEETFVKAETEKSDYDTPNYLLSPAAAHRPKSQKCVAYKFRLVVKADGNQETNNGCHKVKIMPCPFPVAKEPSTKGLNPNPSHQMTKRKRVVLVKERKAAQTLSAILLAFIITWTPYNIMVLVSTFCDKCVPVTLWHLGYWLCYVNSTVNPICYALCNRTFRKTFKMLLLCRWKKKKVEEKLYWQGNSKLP
#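 Assay system: CHO-K1 hM5 cells / Incubation: Fluo-8 loading 80 min at 37 °C plus 30 min room temperature / Technique: Fluo-8 calcium dye fluorescence, kinetic read / Repeats: single replicate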
# M4 ag: CHRM4 agonism in calcium assay. activation, % at 3 µM. P08173. AID 624127. CHO-K1 hM4/Gqi5, Fluo-8 calcium fluorescence; vehicle 0%, full acetylcholine response 100%. 360,000 compounds, 0.14% hits;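 active = activation above the run mean over all test wells plus 3 SD, cut at about 32% in these data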;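 also: peak over basal fluorescence ratio per well then scaled between controls; 0% = DMSO wells and 100% = acetylcholine at EC100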
# M4 antag: antagonists of human muscarinic M4 receptor (CHRM4); P08173; CHO-hM4 cells, ACh EC80, Fluo-8 calcium fluorescence; inhibition, % at 3 µM; 360,000 compounds, 0.73% hits; AID 624125;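 active = inhibition above its plate's cutoff, the mean inhibition of sample wells plus 3 SD, cut at about 27% in these data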;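 also: 0% = acetylcholine EC80 with DMSO and 100% = DMSO without agonist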
# CHRM4 PAM: CHRM4 positive allosteric modulation. CHO-K1 hM4/Gqi5, Fluo-8 calcium fluorescence, ACh EC20; 0% = ACh EC20, 100% = maximal ACh. AID 624126. P08173. activation, % at 3 µM. 360,000 compounds, 0.4% hits;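 active = activation above its plate's cutoff, the mean activation of sample wells plus 3 SD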
# M5 antag: antagonists of human muscarinic M5 receptor (CHRM5). P08912. CHO-hM5 cells, Fluo-8 calcium fluorescence, ACh EC80. inhibition, % at 3 µM. 360,000 compounds, 0.59% hits. AID 624040;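 active = inhibition above a per-plate cutoff, the mean of that plate's test compounds plus 3 SD, cut at about 27% in these data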;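 also: 0% = acetylcholine EC80 with DMSO and 100% = DMSO without agonist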
# M5 ag: agonists of human muscarinic M5 receptor (CHRM5); P08912; CHO-K1 hM5 cells, Fluo-8 calcium fluorescence; 0% DMSO wells, 100% maximal acetylcholine response; activation, % at 3 µM; 360,000 compounds, 0.19% hits; AID 624037;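 active = activation above the run's mean over test compounds plus 3 SD, cut at about 23% in these data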;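 also: signal is peak over basal fluorescence ratio across the kinetic read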
# * = called active by the depositor; + = active, no number. The list is not random: actives were taken first. Their share in the collection is about 1.9%.
SMILES,M5 PAM,M4 ag,M4 antag,CHRM4 PAM,M5 antag,M5 ag
CC1(C)NC(=O)N(CC(=O)OCC(=O)c2ccc(F)cc2)C1=O,8,2,-8,11,-3,2
C[C@H](NC(=O)[C@@H]1Cc2ccccc2CN1)C(=O)Nc1ccc2c(c1)OCCO2,20*,1,-11,5,-21,-3
Oc1ccccc1/C=N/Nc1nc2ccccc2o1,-4,2,-17,-5,-5,-4
CCC1CC(C(=O)Nc2ccccc2)C(=O)O1 (stereo unspecified),-6,1,-6,-10,6,1
CN1CCC(n2[nH]c(-c3ccccc3)c(Cc3ccccc3)c2=O)CC1,-37,2,98*,-11,98*,-13
CCc1cc2c(SCc3ccc(C(=O)OC)o3)ncnc2s1,4,1,2,-8,-5,-4
Nc1c(C(=O)NCc2ccc3c(c2)OCO3)c2nc3ccccc3nc2n1CCCN1CCOCC1,-2,9,4,-1,13,0
COc1ccc(S(=O)(=O)N2CCC3(CC2)OCCN3S(=O)(=O)c2cccs2)cc1OC,4,6,-4,-1,2,3
CN1CCC(Oc2ccccc2Sc2ccc(C(F)(F)F)cc2)CC1,-20,1,6,-6,14,-9
CC(C)CCNC(=O)c1cc2c(=O)[nH]c3ccccc3c2s1,12,9,19,26*,18,-2
Cc1ccc(CN2C(=O)[C@H]3Cc4c([nH]c5ccccc45)C(C)(C)N3C2=O)cc1,2,11,0,4,8,3
COc1ccc(CNC(=O)C(c2ccco2)N(C(=O)c2ccccn2)c2ccccc2)cc1 (stereo unspecified),-2,10,-2,-7,1,5
CCCNS(=O)(=O)c1ccc(OCC(=O)Nc2ccc3c(c2)OCO3)cc1,-2,-1,45*,-9,5,-2
Cc1ccc(OCCNC(=O)C(=O)NCc2ccco2)cc1,-7,1,27*,-18,-3,-2
c1ccc(COc2ncnc3c2ncn3CCCN2CCN(Cc3cccc4ccccc34)CC2)cc1,-6,23,-13,-13,0,-1
N#Cc1c(N)c(C#N)c(-c2ccc(O)cc2)c2c1CCCC2,-2,8,1,5,3,0
O=C(COc1ccc(-c2ccccc2)cc1)NNC(=O)Nc1ccc(F)cc1F,43*,0,8,0,19,3
Cc1cccc(C)c1NC(=O)COC(=O)c1cccc2c1C(=O)c1ccccc1C2=O,-9,3,5,-6,1,1
CCCCNC(=O)C1c2ccccc2OCC(=O)N1Cc1ccc2c(c1)OCO2 (stereo unspecified),0,1,-3,1,-1,0
CC(=O)c1sc(NC(=O)CCS(=O)(=O)c2ccccc2)nc1C,14,1,1,17*,-9,1
CN(C)c1nc(NC(C)(C)C)nc(SCC(=O)Nc2ccccc2)n1,7,-2,1,-4,2,-6
CC1(C)CC(CC(=O)O)(c2ccc(Cl)cc2)CCO1 (stereo unspecified),-8,2,-7,17*,9,-3
COc1ccc(NC(=O)CSCC(=O)OCc2cccc(OC)c2OC)cc1,-4,6,-17,-6,-15,-1
Cc1ccc(NC(=O)[C@H](C)NC(=O)C2CCN(C(=O)[C@@H](NC(=O)OC(C)(C)C)C(C)C)CC2)cc1,0,-1,-1,17*,-2,-5
Cc1ccc([N+](=O)[O-])cc1S(=O)(=O)Nc1ccc(C(=O)NCC2CCCO2)cc1 (stereo unspecified),4,0,7,1,10,2
SMILES,M5 PAM,M4 ag,M4 antag,CHRM4 PAM,M5 antag,M5 ag
O=[N+]([O-])c1cccc(/C=N/Nc2nc(NCc3ccccc3)nc(N3CCOCC3)n2)c1O,-3,46*,-1,-11,14,11
CN1C[C@@H]2[C@@H]3C(=O)N(Cc4ccccc4)C(=O)[C@@H]3[C@](C)(C1=O)N2C(=O)c1ccccc1,12,1,-2,6,0,1
Cc1ccccc1CN1CCC(CNC(=O)C2CCCN(c3ncnc4c3nc3n4CCCCC3)C2)CC1 (stereo unspecified),-15,3,63*,-22,16,-10
COC(=O)c1ccc(Cl)cc1NC(=O)/C=C/c1ccc(C)o1,20*,0,1,3,16,0
OC(c1ccccc1)(c1ccccc1)C1CCN(CCCOc2cccc(OC(F)(F)F)c2)CC1,-16,17,32*,-13,5,0
CC[n+]1ccccc1/C=C1\Sc2ccc(C)cc2N1C,1,0,-10,3,0,-1
Cc1occc1C(=O)N/N=C/C=C/c1ccc(N(C)C)cc1,-1,1,-3,2,13,-4
CC1CCN(CCOc2ccc(C(=O)c3ccccc3)cc2)CC1,-4,1,43*,-17,7,-20
Cc1ccccc1C(=O)NCC(=O)NNC(=O)CCN1CCN(c2ccccc2)CC1,0,1,4,5,2,-4
Cc1ccc(C(=O)OCC(=O)NCc2ccc3c(c2)OCO3)o1,6,0,-8,-1,-1,2
CCOC(=O)C1CCN(Cc2ccc(OCc3ccccc3)cc2)CC1,-11,3,39*,-16,19,-19
COc1ccccc1C(CNC(=O)c1cccc(NS(=O)(=O)c2ccc(C)c(F)c2)c1)N(C)C (stereo unspecified),-35,0,3,-7,66*,-8
CCOc1ccc2nc(NC(=O)Nc3ccccc3)sc2c1,-6,5,5,-5,2,-1
OC(C#CCCN1CCCCC1)(c1ccccc1)c1ccccc1,-32,1,95*,-17,100*,-20
COc1cccc(NC(=O)c2cccc(N3C(=O)C4C5C=CC(C5)C4C3=O)c2)c1 (stereo unspecified),-7,14,-8,-7,16,2
O=C(C[n+]1ccc(C(=O)NCc2ccccc2)cc1)c1ccc(F)cc1,2,0,-1,13,-7,-2
C=C1C(=O)[C@]23C[C@H]1CCC2[C@@]1(C)C(C[C@@H]3O)[C@](C)(C(=O)OC)CC[C@@H]1OC(C)=O (stereo partly specified),-5,16,58*,-15,17,11
COc1ccc(CC(=O)Nc2cccc(S(=O)(=O)N3CCCCCC3)c2)cc1OC,-19,14,11,-11,32*,9
Cc1c(-c2ccccc2)[n+](=O)c(-c2ccc(Br)cc2)c(C)n1[O-],3,2,0,-5,3,1
